This is an account of results in the array DNA melting data of Ke et al. (doi:10.1101/2024.01.08.574731).

Series [1] can be described thus: folding enthalpy; higher = less favourable; fluorescence melt of hairpins on a sequencing array, two-state fit. To be noted: sodium 0.088 M. The gist of the method: (§1)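 Hairpins were imaged by Cy3 fluorescence on a sequenced MiSeq flow cell with annealed Cy3 and quencher oligos, in 50 mM Na-HEPES pH 8.0, 25 mM NaCl, in 2.5 °C steps up to 60 °C. Bootstrapped two-state fits of normalised signals gave melting temperature and folding enthalpy. Four replicates were combined by inverse variance, and fitted temperatures were raised by 9.35 °C to match UV melts.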

The nature of series [2]: melting temperature; fluorescence melt of hairpins on a sequencing array, two-state fit, raised by 9.35 °C to match UV melts. To be noted: sodium 0.088 M. The method in brief:
as §1

Regarding GGGCACCGAAAGGTCCC (((.(((....)))))), the folding enthalpy in series [1] was -34 kcal/mol. In addition, the Tm in series [2] is 54.5 °C.

Turning to GGGCACGAAAGTGCGCCC ((((((....)))..))), the folding enthalpy in series [1] is -11.8 kcal/mol. The Tm in series [2] was 54.9 °C.

With GGGCACGAAAGTGGACCC ((((((....)))..))), in series [1], the folding enthalpy is -17.9 kcal/mol. In addition, the Tm in series [2] is 53.6 °C.

As to GGGCACGGAAACGCACCC (((..((....))..))), the folding enthalpy in series [1] is -20.2 kcal/mol. For the same sequence, the Tm in series [2] turned out to be 35.6 °C.

As to GGGCACGGAAACGTACCC (((.(((....))).))), the folding enthalpy in series [1] is -40.1 kcal/mol. Besides, the Tm in series [2] was 51.4 °C.

In the case of GGGCACGGAAACGTGCTC (.(((((....))))).), the folding enthalpy in series [1] is -14.6 kcal/mol. Further, the Tm in series [2] stood at 63.2 °C.

Take GGGCACGGAAACGTGTCC ((.((((....)))).)): the folding enthalpy in series [1] was -40.8 kcal/mol. Moreover, in series [2], the Tm came out at 63.4 °C.

As to GGGCAGAAATGCCC (((((....))))), the folding enthalpy in series [1] is -24 kcal/mol. Besides, the Tm in series [2] was 65.2 °C.

With GGGCAGCGAAAGCTCCCC (((.(((....))).))), the folding enthalpy in series [1] is -18.3 kcal/mol. In addition, the Tm in series [2] is 56.3 °C.

As for GGGCAGCGAAAGCTTCCC (((.(((....))).))), the folding enthalpy in series [1] was -38.7 kcal/mol. The Tm in series [2] was determined as 55.8 °C.

In the case of GGGCAGGGAAACCCGCCC ((((.((....)).)))), the folding enthalpy in series [1] is -38.2 kcal/mol. Further, the Tm in series [2] came to 60 °C.

On to GGGCAGGGAAACCTACCC (((.(((....))).))), for which the folding enthalpy in series [1] is -29.2 kcal/mol. For the same sequence, in series [2], the Tm amounted to 45.5 °C.

Turning to GGGCATCCGAAAGGACCC (((..(((....)))))), the folding enthalpy in series [1] was -18.3 kcal/mol. In addition, the Tm in series [2] came out at 38.6 °C.

GGGCATCGAAAGATACCC (((.(((....))).))): the folding enthalpy in series [1] was -31.6 kcal/mol. The Tm in series [2] is 49.5 °C.

As to GGGCATGCGAAAGCACCC (((..(((....)))))), the folding enthalpy in series [1] is -18.6 kcal/mol. In addition, the Tm in series [2] was determined as 42.3 °C.

As for GGGCATGGAAACATACCC (((.(((....))).))), the folding enthalpy in series [1] was -31.8 kcal/mol. For the same sequence, the Tm in series [2] is 44.1 °C.

GGGCATGGAAACGTGCCC (((((.(....).))))): in series [1], the folding enthalpy was -50.3 kcal/mol. Besides, the Tm in series [2] is 60 °C.

For GGGCCACGAAAGTGCCC (((.(((....)))))), the folding enthalpy in series [1] is -21.9 kcal/mol. Besides, the Tm in series [2] turned out to be 61.6 °C.

Turning to GGGCCCACGAAAGTGCCC (((..(((....)))))), the folding enthalpy in series [1] was -18.8 kcal/mol. Further, in series [2], the Tm is 50.4 °C.

Turning to GGGCCCGAAAGGGAGCCC ((((((....)))..))), in series [1], the folding enthalpy is -23.8 kcal/mol. Moreover, in series [2], the Tm came to 62.3 °C.

Turning to GGGCCCGGAAACGGACCC (((.(((....))).))), in series [1], the folding enthalpy is -39.3 kcal/mol. In series [2], the Tm was found to be 58.8 °C.

On to GGGCCGCGAAAGCGTCCC (((.(((....))).))), for which the folding enthalpy in series [1] is -20.4 kcal/mol. For the same sequence, the Tm in series [2] stood at 65.8 °C.

On to GGGCCGGGAAACCGACCC (((.(((....))).))), for which the folding enthalpy in series [1] was -43.9 kcal/mol. In series [2], the Tm was 57.5 °C.

As for GGGCCGGGAAACCGGTCC ((.((((....)))).)), in series [1], the folding enthalpy was -38.3 kcal/mol. For the same sequence, the Tm in series [2] stood at 68.8 °C.

On to GGGCCTACGAAAGTACCC (((..(((....)))))), for which the folding enthalpy in series [1] is -9.06 kcal/mol. Further, the Tm in series [2] is 34.7 °C.

As to GGGCCTCGAAAGAGCCC (((.(((....)))))), the folding enthalpy in series [1] was -37.9 kcal/mol. Moreover, in series [2], the Tm was 62.3 °C.

Consider GGGCCTCGAAAGAGCCCC (((.(((....))).))), for which, in series [1], the folding enthalpy is -15.7 kcal/mol. In addition, the Tm in series [2] turned out to be 57.2 °C.

GGGCCTGGAAACAAGCCC ((((.((....)).)))): the folding enthalpy in series [1] was -33.3 kcal/mol. In series [2], the Tm came to 47.4 °C.

For GGGCGACGAAAGTCTCCC (((.(((....))).))), the folding enthalpy in series [1] is -43.2 kcal/mol. In addition, the Tm in series [2] amounted to 53.6 °C.

In the case of GGGCGAGCGAAAGCTCCC (((..(((....)))))), the folding enthalpy in series [1] was -13.1 kcal/mol. Besides, the Tm in series [2] turned out to be 50.5 °C.

Regarding GGGCGAGGAAACCCGCCC (((((.(....).))))), the folding enthalpy in series [1] is -34.7 kcal/mol. The Tm in series [2] is 64.5 °C.

Regarding GGGCGATCGAAAGATCCC (((..(((....)))))), the folding enthalpy in series [1] was -17.1 kcal/mol. The Tm in series [2] amounted to 48.6 °C.

GGGCGCCGAAAGGCCCCC (((.(((....))).))): the folding enthalpy in series [1] is -14 kcal/mol. Besides, the Tm in series [2] is 65.5 °C.

Regarding GGGCGCCGAAAGGCTCCC (((.(((....))).))), the folding enthalpy in series [1] was -25.7 kcal/mol. In addition, the Tm in series [2] was 60.7 °C.

Consider GGGCGCGAAAGCGTACCC ((((((....)))..))), for which the folding enthalpy in series [1] was -13.1 kcal/mol. In addition, the Tm in series [2] came out at 56.3 °C.

Turning to GGGCGCGAAAGCGTTCCC ((((((....)))..))), the folding enthalpy in series [1] was -13.7 kcal/mol. For the same sequence, in series [2], the Tm was found to be 52.3 °C.
